Results from ChEMBL document CHEMBL1944607, “7-Substituted-pyrrolo[3,2-d]pyrimidine-2,4-dione derivatives as antagonists of the transient receptor potential ankyrin 1 (TRPA1) channel: a promising approach for treating pain and inflammation” (Bioorg Med Chem, 2012).
Active and inactive are the calls of the source. The calls are words filed in the database; no cut-off is given here.

What was measured:
[1] = biological target: Transient receptor potential cation channel subfamily A member 1 (Rattus norvegicus) (UniProt Q6RI86); assay: Antagonist activity at Sprague-Dawley rat TRPA1 expressed in rat DRG neurons assessed as inhibition of acrolein-induced calcium influx at 30 uM after 40 mins by fluorescence analysis; assay type: functional
Chain of Transient receptor potential cation channel subfamily A member 1 (Rattus norvegicus) (Q6RI86 whole entry): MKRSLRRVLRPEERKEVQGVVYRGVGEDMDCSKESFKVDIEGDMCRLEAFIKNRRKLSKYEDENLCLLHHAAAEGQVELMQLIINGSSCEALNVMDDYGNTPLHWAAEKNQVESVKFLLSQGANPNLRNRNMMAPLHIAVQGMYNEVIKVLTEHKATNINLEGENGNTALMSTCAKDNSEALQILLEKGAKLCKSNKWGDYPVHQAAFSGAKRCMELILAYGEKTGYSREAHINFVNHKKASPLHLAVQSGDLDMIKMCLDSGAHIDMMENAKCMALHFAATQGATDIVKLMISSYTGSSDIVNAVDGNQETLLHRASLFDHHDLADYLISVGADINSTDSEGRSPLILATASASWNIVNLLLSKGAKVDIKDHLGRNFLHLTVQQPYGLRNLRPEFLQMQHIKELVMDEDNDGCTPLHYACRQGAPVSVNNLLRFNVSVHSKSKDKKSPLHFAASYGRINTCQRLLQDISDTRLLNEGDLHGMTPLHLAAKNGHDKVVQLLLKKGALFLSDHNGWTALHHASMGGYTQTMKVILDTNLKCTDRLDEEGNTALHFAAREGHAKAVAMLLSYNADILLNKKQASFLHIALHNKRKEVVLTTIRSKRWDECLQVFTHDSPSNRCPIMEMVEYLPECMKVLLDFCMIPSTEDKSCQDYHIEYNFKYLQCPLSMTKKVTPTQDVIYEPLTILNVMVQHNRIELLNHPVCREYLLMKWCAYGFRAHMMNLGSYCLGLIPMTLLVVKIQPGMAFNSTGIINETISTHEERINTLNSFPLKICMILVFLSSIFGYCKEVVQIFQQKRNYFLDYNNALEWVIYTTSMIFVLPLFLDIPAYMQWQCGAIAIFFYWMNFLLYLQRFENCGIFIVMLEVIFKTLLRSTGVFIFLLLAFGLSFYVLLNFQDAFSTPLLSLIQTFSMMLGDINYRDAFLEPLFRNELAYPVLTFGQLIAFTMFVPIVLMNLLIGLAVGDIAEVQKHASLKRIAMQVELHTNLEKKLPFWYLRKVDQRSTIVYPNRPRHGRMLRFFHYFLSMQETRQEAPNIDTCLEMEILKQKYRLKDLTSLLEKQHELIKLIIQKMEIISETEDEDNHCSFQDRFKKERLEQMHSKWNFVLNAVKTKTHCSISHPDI
Method in brief: (§1)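 DRG neurons came from male Sprague–Dawley rats (100 g). Ganglia were digested in HBSS with collagenase 1A (2 mg/ml) and trypsin (1 mg/ml) for 35 min at 37 °C, dissociated through 23–25 G needles in medium with 10% FBS and 10% horse serum, then filtered and centrifuged. Neurons were loaded with Fura-2 AM for 40 min at 37 °C in HEPES buffer (pH 7.4). F340/F380 was recorded under acrolein with antagonist present. %inhibition is mean ± SEM from ≥20 neurons across three experiments; IC₅₀ comes from a variable-slope sigmoidal fit.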

[2] = biological target: Transient receptor potential cation channel subfamily A member 1 (Rattus norvegicus) (UniProt Q6RI86); assay: Antagonist activity at Sprague-Dawley rat TRPA1 expressed in rat DRG neurons assessed as inhibition of acrolein-induced calcium influx at 3 uM after 40 mins by fluorescence analysis; assay type: functional; method in brief: as §1
[3] = biological target: T1, Transient receptor potential cation channel subfamily A member 1 (Homo sapiens, UniProt O75762); assay: Antagonist activity at human TRPA1 expressed in human IMR90 cells assessed as inhibition of acrolein-induced calcium influx at 30 uM after 40 mins by fluorescence analysis; assay type: functional, cell-based; conditions: IMR-90
T1 sequence (O75762 whole entry): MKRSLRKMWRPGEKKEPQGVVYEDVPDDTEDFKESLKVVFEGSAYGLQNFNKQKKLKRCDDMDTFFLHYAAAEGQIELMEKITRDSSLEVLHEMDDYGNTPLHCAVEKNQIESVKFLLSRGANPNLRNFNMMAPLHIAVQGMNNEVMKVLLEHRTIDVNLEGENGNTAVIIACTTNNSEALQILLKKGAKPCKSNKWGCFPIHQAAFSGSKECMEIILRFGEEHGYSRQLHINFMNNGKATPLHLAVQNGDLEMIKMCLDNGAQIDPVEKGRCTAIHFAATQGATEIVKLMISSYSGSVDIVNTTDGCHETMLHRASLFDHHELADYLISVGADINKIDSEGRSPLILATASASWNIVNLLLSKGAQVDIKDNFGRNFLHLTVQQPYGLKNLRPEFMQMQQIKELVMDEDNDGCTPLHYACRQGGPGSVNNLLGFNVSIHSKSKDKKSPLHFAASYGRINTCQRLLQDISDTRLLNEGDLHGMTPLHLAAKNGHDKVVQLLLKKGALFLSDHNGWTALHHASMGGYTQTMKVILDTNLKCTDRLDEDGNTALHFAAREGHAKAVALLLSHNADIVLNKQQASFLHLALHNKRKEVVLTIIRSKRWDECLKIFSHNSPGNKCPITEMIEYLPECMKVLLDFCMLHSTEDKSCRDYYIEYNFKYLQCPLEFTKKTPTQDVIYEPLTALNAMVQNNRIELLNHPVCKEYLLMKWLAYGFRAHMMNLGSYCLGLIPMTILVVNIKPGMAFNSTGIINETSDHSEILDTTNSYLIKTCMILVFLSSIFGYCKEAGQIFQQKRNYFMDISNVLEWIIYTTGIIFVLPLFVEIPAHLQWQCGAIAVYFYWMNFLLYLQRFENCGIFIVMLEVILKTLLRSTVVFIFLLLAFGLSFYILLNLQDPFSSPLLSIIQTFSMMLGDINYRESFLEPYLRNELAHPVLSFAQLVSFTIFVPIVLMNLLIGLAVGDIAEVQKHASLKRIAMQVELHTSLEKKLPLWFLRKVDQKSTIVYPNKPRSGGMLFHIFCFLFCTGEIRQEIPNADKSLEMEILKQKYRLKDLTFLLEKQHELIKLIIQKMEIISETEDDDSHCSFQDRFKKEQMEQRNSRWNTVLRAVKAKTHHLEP
Method in brief: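 IMR90 fetal lung fibroblasts, which constitutively express human TRPA1, were grown in DMEM with 10% FBS and 2 mM L-glutamine at 37 °C under 5% CO₂, then plated on glass coverslips to 60% confluence. Cells were loaded with Fura-2 AM for 40 min at 37 °C in HEPES buffer (pH 7.4, 0.1% BSA). Single-cell F340/F380 ratio was recorded during acrolein challenge in the presence of antagonist. %inhibition is mean ± SEM from ≥25 cells across three experiments; IC₅₀ (with CI) comes from a variable-slope sigmoidal fit.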

[4] = biological target: T1, Transient receptor potential cation channel subfamily A member 1; assay: Antagonist activity at human TRPA1 expressed in human IMR90 cells assessed as inhibition of acrolein-induced calcium influx after 40 mins by fluorescence analysis
[5] = biological target: T1, Transient receptor potential cation channel subfamily A member 1; assay: Antagonist activity at human TRPA1 expressed in human IMR90 cells assessed as inhibition of acrolein-induced calcium influx at 3 uM after 40 mins by fluorescence analysis; assay type: functional, cell-based; conditions: IMR-90
[6] = biological target: Transient receptor potential cation channel subfamily V member 1 (Rattus norvegicus) (UniProt O35433); assay: Antagonist activity at Sprague-Dawley rat TRPV1 expressed in rat DRG neurons assessed as inhibition of capsaicin-induced calcium influx after 40 mins by fluorescence analysis; assay type: functional
Chain of Transient receptor potential cation channel subfamily V member 1 (Rattus norvegicus) (O35433 whole entry): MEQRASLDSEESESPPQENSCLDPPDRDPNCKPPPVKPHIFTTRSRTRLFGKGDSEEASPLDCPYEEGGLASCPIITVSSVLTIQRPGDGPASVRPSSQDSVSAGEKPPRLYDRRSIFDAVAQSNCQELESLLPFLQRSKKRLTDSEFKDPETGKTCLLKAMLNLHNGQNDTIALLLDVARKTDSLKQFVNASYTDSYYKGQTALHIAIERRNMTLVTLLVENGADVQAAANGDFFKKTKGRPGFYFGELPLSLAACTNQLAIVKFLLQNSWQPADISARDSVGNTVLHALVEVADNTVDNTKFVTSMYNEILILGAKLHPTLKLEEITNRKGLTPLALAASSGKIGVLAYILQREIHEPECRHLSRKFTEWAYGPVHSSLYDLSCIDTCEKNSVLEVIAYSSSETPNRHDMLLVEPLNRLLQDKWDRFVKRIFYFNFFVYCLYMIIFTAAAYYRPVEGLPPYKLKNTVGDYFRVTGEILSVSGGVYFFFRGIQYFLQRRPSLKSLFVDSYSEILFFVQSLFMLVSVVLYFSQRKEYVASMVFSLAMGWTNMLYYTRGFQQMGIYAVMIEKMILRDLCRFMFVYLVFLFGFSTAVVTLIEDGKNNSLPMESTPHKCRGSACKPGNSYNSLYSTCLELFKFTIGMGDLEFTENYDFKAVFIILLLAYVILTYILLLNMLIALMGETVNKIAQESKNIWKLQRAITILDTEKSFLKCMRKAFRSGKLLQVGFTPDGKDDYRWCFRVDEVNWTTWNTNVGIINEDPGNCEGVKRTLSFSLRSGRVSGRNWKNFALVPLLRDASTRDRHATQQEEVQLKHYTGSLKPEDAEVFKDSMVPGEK

[7] = biological target: Transient receptor potential cation channel subfamily A member 1 (Rattus norvegicus, UniProt Q6RI86); assay: (§2) Antagonist activity at Sprague-Dawley rat TRPA1 expressed in rat DRG neurons assessed as inhibition of acrolein-induced calcium influx after 40 mins by fluorescence analysis; assay type: functional; method in brief: as §1
Chain of Transient receptor potential cation channel subfamily A member 1 (Rattus norvegicus, UniProt Q6RI86) (Q6RI86 whole entry): as the sequence (Q6RI86 whole entry) above

[8] = biological target: T1, Transient receptor potential cation channel subfamily A member 1; assay: Antagonist activity at human TRPA1 expressed in CHO cells assessed as inhibition of calcium influx; assay type: functional, cell-based
[9] = biological target: T1, Transient receptor potential cation channel subfamily A member 1; conditions: IMR-90, 1 uM
[10] = biological target: Transient receptor potential cation channel subfamily A member 1 (Rattus norvegicus) (UniProt Q6RI86); assay: as §2; assay type: functional; method in brief: as §1

Compound	inhibition [1]	inhibition [2]	inhibition [3]	other results
CCCCCCc1ccc(NC(=O)Cn2ccc3c2c(=O)n(C)c(=O)n3C)cc1	93.3%	35.5%	–	–
CN(C(=O)Cn1ccc2c1c(=O)n(C)c(=O)n2C)c1ccc(F)cc1	–	–	< 50%	–
Cn1c(=O)c2c(ccn2CC(=O)NCCc2ccccc2)n(C)c1=O	–	–	< 50%	–
Cn1c(=O)c2c(ccn2CC(=O)Nc2ccc(Cl)cc2)n(C)c1=O	–	–	< 50%	–
Cn1c(=O)c2c(ccn2CC(=O)Nc2nc(-c3ccc(I)cc3)cs2)n(C)c1=O	–	–	< 50%	–
Cn1c(=O)c2c(ccn2CC(=O)NC23CC4CC(CC(C4)C2)C3)n(C)c1=O	–	–	< 50%	–
Cn1c(=O)c2c(ccn2CC(=O)Nc2ccc(OC(F)(F)F)cc2)n(C)c1=O	99.5%	36.8%	–	–
Cn1c(=O)c2c(ccn2CC(=O)Nc2cccc(I)c2)n(C)c1=O	–	–	< 50%	–
Cn1c(=O)c2c(ccn2CC(=O)NCc2ccccc2)n(C)c1=O	–	–	< 50%	–
CCCCCCc1ccc(-c2csc(NC(=O)Cn3ccc4c3c(=O)n(C)c(=O)n4C)n2)cc1	99.4%	92.4%	–	–
CC(C)c1ccc(NC(=O)Cn2ccc3c2c(=O)n(C)c(=O)n3C)cc1	–	–	< 50%	–
Cn1c(=O)c2c(ccn2CC(=O)NCCCc2ccccc2)n(C)c1=O	–	–	< 50%	–
CC(=C\c1ccc(Cl)cc1)/C(C)=N/O [AP18 5]	90.1%	45.2%	98.9%	IC50 [4]: 2200 nM; inhibition [5]: 69.1%; inhibition [6]: inactive; IC50 [7]: 3400 nM
CCCCc1ccc(NC(=O)Cn2ccc3c2c(=O)n(C)c(=O)n3C)cc1	97.1%	94.4%	99%	IC50 [4]: 1100 nM; inhibition [5]: 93.5%
CC(C)c1ccc(NC(=O)Cn2cnc3c2c(=O)n(C)c(=O)n3C)cc1	99.8%	80.7%	97.5%	inhibition [5]: 73.2%; inhibition [6]: inactive; IC50 [7]: 2100 nM
Cn1c(=O)c2c(ccn2CC(=O)Nc2nc(-c3ccc(C(F)(F)F)cc3)cs2)n(C)c1=O	80.2%	58.3%	–	–

Compound	inhibition [1]	inhibition [2]	inhibition [3]	other results
Cn1c(=O)c2c(ccn2CC(=O)Nc2ccc(C3CCCCC3)cc2)n(C)c1=O	–	–	< 50%	–
Cn1c(=O)c2c(ccn2CC(=O)Nc2nc(-c3ccc(F)cc3)cs2)n(C)c1=O	99.2%	3.6%	82.8%	IC50 [4]: 4100 nM; inhibition [5]: 47.9%
Cn1c(=O)c2c(ccn2CC(=O)Nc2ccc(C(C)(C)C)cc2)n(C)c1=O	95.8%	10.7%	–	–
COc1cccc(C2NC(=S)NC3=C2C(=O)c2ccccc23)c1 (centres undefined)	99.5%	40.2%	98.8%	IC50 [4]: 1500 nM; inhibition [5]: 83.1%; inhibition [6]: inactive; IC50 [8]: 128 nM; IC50 [7]: 3400 nM
Cn1c(=O)c2c(ccn2CC(=O)Nc2ccc(SC(F)(F)F)cc2)n(C)c1=O	–	–	< 50%	–
COc1ccc(NC(=O)Cn2ccc3c2c(=O)n(C)c(=O)n3C)cc1	–	–	< 50%	–
Cn1c(=O)c2c(ccn2CC(=O)Nc2ccc(C(F)(F)F)cc2)n(C)c1=O	99.7%	58.8%	99.1%	IC50 [4]: 400 nM; inhibition [5]: 99%; inhibition [6]: inactive; inhibition [9]: 88.7%; IC50 [7]: 2800 nM; inhibition [10]: Dose-dependent effect
Cn1c(=O)c2c(ccn2CC(=O)Nc2ccc(S(=O)(=O)NCc3ccccc3)cc2)n(C)c1=O	–	–	< 50%	–
Cn1c(=O)c2c(ccn2CC(=O)Nc2ccc(F)cc2F)n(C)c1=O	–	–	< 50%	–
CCN(CC)S(=O)(=O)c1ccc(NC(=O)Cn2ccc3c2c(=O)n(C)c(=O)n3C)cc1	–	–	< 50%	–
Cn1c(=O)c2c(ccn2CC(=O)Nc2ccc(I)cc2)n(C)c1=O	85.4%	12.4%	–	–
Cn1c(=O)c2c(ccn2CC(=O)Nc2ccc(N3CCOCC3)cc2)n(C)c1=O	–	–	< 50%	–
Cn1c(=O)c2c(ccn2CC(=O)Nc2nc(-c3ccccc3)cs2)n(C)c1=O	–	–	< 50%	–
Cc1ccc(CNC(=O)Cn2ccc3c2c(=O)n(C)c(=O)n3C)cc1	–	–	< 50%	–
Cn1c(=O)c2c(ccn2CC(=O)Nc2ccc(F)c(F)c2)n(C)c1=O	–	–	< 50%	–
Cn1c(=O)c2c(ccn2CC(=O)Nc2nc(-c3ccc(F)c(C(F)(F)F)c3)cs2)n(C)c1=O	99.6%	80.6%	99.3%	IC50 [4]: 1300 nM; inhibition [5]: 76.1%; inhibition [6]: inactive; IC50 [7]: 1300 nM; inhibition [10]: Dose-dependent effect
